Laboratory results taken from ChEMBL document CHEMBL1122607, “Heterocyclic analogues of chlorcyclizine with potent hypolipidemic activity” (J Med Chem, 1984).
“And” between values parts separate entries of the source, which are not always exact repeats. Identical values can stand only once.

Legend:
Rattus norvegicus [1] = assay: Minimum effective dose (MED) is the dose (mg/kg)that cause significant reduction in serum cholesterol of 30% compared to concurrent controls.; assay type: functional; parameters: unit: mg/kg
In short: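 MED was calculated from the log dose/response curve as the dose giving a statistically significant 30% fall in serum cholesterol versus concurrent controls. Measured in the 3-day oral cholesterol-fed rat screen, or in a 2-week test: groups of eight young male Wistar rats on cholesterol/cholic acid-supplemented or normal diet, dosed orally by gavage daily for 14 days, vehicle 0.5% tragacanth mucilage.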

Rattus norvegicus [2] = assay: Hypolipidemic activity was measured as reduction in rat serum triglyceride after oral administration in male Wistar rats at 50 mg / (kg day); assay type: functional
In short: (§1)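 Cholesterol-fed rats given the test compound orally by gavage on the last 3 days, with controls receiving vehicle (0.5% tragacanth mucilage). After overnight starvation, rats were killed under CO2 3 h after the last dose and bled by cardiac puncture. Serum cholesterol and triglyceride were measured by autoanalyzer and expressed as percentage reduction from control levels, with Student's t test.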

Rattus norvegicus [3] = assay: Hypolipidemic activity was measured as reduction in rat serum cholesterol after oral administration in male Wistar rats at 100 mg/(kg day); assay type: functional; in short: as §1
Rattus norvegicus [4] = assay: Hypolipidemic activity was measured as reduction in rat serum cholesterol after oral administration in male Wistar rats at 200 mg / (kg day); assay type: functional; in short: as §1
Rattus norvegicus [5] = assay: Hypolipidemic activity was measured as reduction in rat serum cholesterol after oral administration in male Wistar rats at 50 mg / (kg day); assay type: functional; in short: as §1
Rattus norvegicus [6] = assay: Hypolipidemic activity was measured as reduction in rat serum triglyceride after oral administration in male Wistar rats at 200 mg / (kg day); assay type: functional; in short: as §1
Rattus norvegicus [7] = assay: Hypolipidemic activity was measured as reduction in rat serum triglyceride after oral administration in male Wistar rats at 100 mg / (kg day); assay type: functional; in short: as §1
Rattus norvegicus [8] = assay: Hypolipidemic activity was measured as reduction in rat serum cholesterol after oral administration in male Wistar rats at 3 mg / (kg day); assay type: functional; in short: as §1
Rattus norvegicus [9] = assay: Hypolipidemic activity was measured as reduction in rat serum cholesterol after oral administration in male Wistar rats at 30 mg / (kg day); assay type: functional; in short: as §1
Rattus norvegicus [10] = assay: Hypolipidemic activity was measured as reduction in rat serum triglyceride after oral administration in male Wistar rats at 1 mg / (kg day); assay type: functional; in short: as §1
Rattus norvegicus [11] = assay: Hypolipidemic activity was measured as reduction in rat serum triglyceride after oral administration in male Wistar rats at 10 mg / (kg day); assay type: functional; in short: as §1
Rattus norvegicus [12] = assay: Hypolipidemic activity was measured as reduction in rat serum triglyceride after oral administration in male Wistar rats at 3 mg / (kg day); assay type: functional; in short: as §1
Rattus norvegicus [13] = assay: Hypolipidemic activity was measured as reduction in rat serum triglyceride after oral administration in male Wistar rats at 30 mg / (kg day); assay type: functional; in short: as §1
Rattus norvegicus [14] = assay: Hypolipidemic activity was measured as reduction in rat serum cholesterol after oral administration in male Wistar rats at 1 mg / (kg day); assay type: functional; in short: as §1
Rattus norvegicus [15] = assay: Hypolipidemic activity was measured as reduction in rat serum cholesterol after oral administration in male Wistar rats at 10 mg / (kg day); assay type: functional; in short: as §1
[16] = The therapeutic safety margin (TSM) is the ratio of the minimum lethal dose (mg/kg)to the MED; assay type: ADME, organism-based; conditions: in vivo
In short: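 Young male Wistar rats, eight per group, on cholesterol/cholic acid-supplemented or normal diet; graded oral gavage doses daily for 14 days; vehicle controls (0.5% tragacanth mucilage). Mortalities recorded to give the minimum lethal daily dose. After overnight fasting, serum cholesterol assayed by autoanalyzer. MED is the dose giving a significant (t test) 30% cholesterol fall, from the log dose/response curve. TSM = minimum lethal dose/MED.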

Rattus norvegicus [17] = assay: Hypolipidemic activity was measured as reduction in rat serum cholesterol after oral administration in male Wistar rats at 20 mg / (kg day); assay type: functional; in short: as §1
Rattus norvegicus [18] = assay: Hypolipidemic activity was measured as reduction in rat serum triglyceride after oral administration in male Wistar rats at 20 mg / (kg day); assay type: functional; in short: as §1
Rattus norvegicus [19] = assay: Hypolipidemic activity was measured as reduction in rat serum cholesterol after oral administration in male Wistar rats at 100 mg / (kg day); assay type: functional; in short: as §1
Rattus norvegicus [20] = assay: Hypolipidemic activity was measured as reduction in rat serum cholesterol after oral administration in male Wistar rats at 200 mg/(kg day); assay type: functional; in short: as §1

Structure (SMILES)	MED (Rattus norvegicus [1])	Reduction (Rattus norvegicus [2]) [%]	Reduction (Rattus norvegicus [3]) [%]	Reduction (Rattus norvegicus [4]) [%]	Reduction (Rattus norvegicus [5]) [%]	Reduction (Rattus norvegicus [6]) [%]	Reduction (Rattus norvegicus [7]) [%]	Reduction (Rattus norvegicus [8])	Reduction (Rattus norvegicus [9]) [%]	Reduction (Rattus norvegicus [10]) [%]	Reduction (Rattus norvegicus [11]) [%]	Reduction (Rattus norvegicus [12]) [%]	Reduction (Rattus norvegicus [13]) [%]	Reduction (Rattus norvegicus [14]) [%]	Reduction (Rattus norvegicus [15]) [%]	therapeutic safety margin (minimum lethal dose / MED) [16]	Reduction (Rattus norvegicus [17]) [%]	Reduction (Rattus norvegicus [18]) [%]	Reduction (Rattus norvegicus [19]) [%]	Reduction (Rattus norvegicus [20]) [%]
CN1CCN(C(c2ccc(Cl)cc2)c2ccns2)CC1 (centres undefined)	84	38	38	63	17	37	41													
Cc1cnsc1C(c1ccc(C(C)C)cc1)N1CCN(CCO)CC1 (centres undefined)	3		87				97	30%	82	3	48	8	69	10	69	30				
CN1CCN(C(c2ccccc2)c2ccns2)CC1 (centres undefined)		13		68	34	46														
CC(C)COc1ccccc1C(c1ccns1)N1CCN(C)CC1 (centres undefined)	18			85		85			49		15		50		1					
COc1ccccc1C(c1cc(C)ns1)N1CCN(C)CC1 (centres undefined)		17		75	26	78														
CN1CCN(C(c2ccns2)c2ccccc2Cl)CC1 (centres undefined)	10		67				52				12				31	5	43	15		
Cc1ccccc1C(c1c(C)noc1C)N1CCN(C)CC1 (centres undefined)			80	88		84	75		28				21							
Cc1cc(C(c2ccc(C(C)C)cc2)N2CCNCC2)sn1 (stereo in doubt; 33)	8							2%	67		38	26	66		43	< 10				
CC(C)c1ccccc1C(c1ccns1)N1CCN(C)CC1 (centres undefined)	10		77				71	15%	43		31	14	36		32					
CCCCc1ccc(C(c2cc(C)ns2)N2CCN(C)CC2)cc1 (centres undefined)		25		75	45	66														
Cc1noc(C)c1C(c1ccc(C(C)C)cc1)N1CCN(C)CC1 (centres undefined)	2		87				66	41% and 30%	80	31	35		69	8	67	100				
Cc1cnsc1C(c1ccc(C(C)C)cc1)N1CCN(CCCO)CC1 (centres undefined)	5		80				78	19%	75		48	17	55		63	20				
CCCc1ccc(C(c2ccns2)N2CCN(C)CC2)cc1 (centres undefined)	3			82		86		31%	65		7	18	34		48	20				
Cc1noc(C)c1C(=C1CCNCC1)c1ccc(C(C)C)cc1			89				89	44%	83	41	46	6	83	6	65					
CC(C)c1ccc(C(c2ccns2)N2CCNCC2)cc1 (centres undefined)	1		84				90	57%	74	24	65	18	87	37	62	4				
Cc1cc(C(c2ccc(C(C)C)cc2)N2CCN(C)CC2)sn1 (centres undefined)	9	72	63		45		85	16%							28	15				
Cc1ccc(C(c2cc(C)ns2)N2CCN(C)CC2)c(C)c1 (centres undefined)				56		52			1				31							
Cc1cc(C(=C2CCN(C)CC2)c2ccc(C(C)C)cc2)sn1	6		83				96	26%	87	3	34	37	76	19	62	5				
Cc1cnsc1C(c1ccc(C(C)C)cc1)N1CCNCC1 (centres undefined)	2		86				81	44%	87	15	48	2	76	16	70	10				
CCCCCc1ccc(C(c2ccns2)N2CCN(C)CC2)cc1 (centres undefined)				87		85			26				23							
Cc1cnsc1C(c1ccc(C(C)C)cc1)N1CCN(C)CC1 (centres undefined)	3		68				89	31%	69		42	5	64		48	30				
Cc1cnsc1C(c1ccc(C(C)C)cc1)N1CCN(CC(C)O)CC1 (centres undefined)	5		64				81	8%	50		22	22	65		45	12				
Cc1noc(C)c1C(=C1CCN(C)CC1)c1ccc(C(C)C)cc1	1		82				90	58%	89	13	78	43	93	31	83	50				
COc1ccccc1C(c1ccns1)N1CCN(C)CC1 (centres undefined)	80	32	38		31		13										3	22		
Cc1cc(C(c2ccccc2Cl)N2CCN(C)CC2)sn1 (centres undefined)	30	50	61		63		44									15	16	8		
Cc1cc(C(c2ccccc2)N2CCN(C)CC2)sn1 (centres undefined)																			21	36
Cc1cc(C(c2ccccc2C)N2CCN(C)CC2)sn1 (centres undefined)	22	26		65	56	84										10	27	14		
